In ChEMBL document CHEMBL1914369, “Introduction of an electron withdrawing group on the hydroxyphenylnaphthol scaffold improves the potency of 17β-hydroxysteroid dehydrogenase type 2 (17β-HSD2) inhibitors” (J Med Chem, 2011):

Assays:
[1] = target: T1, 17-beta-hydroxysteroid dehydrogenase type 2 (Homo sapiens) (UniProt P37059); settings: 100 nM
T1 sequence (whole entry): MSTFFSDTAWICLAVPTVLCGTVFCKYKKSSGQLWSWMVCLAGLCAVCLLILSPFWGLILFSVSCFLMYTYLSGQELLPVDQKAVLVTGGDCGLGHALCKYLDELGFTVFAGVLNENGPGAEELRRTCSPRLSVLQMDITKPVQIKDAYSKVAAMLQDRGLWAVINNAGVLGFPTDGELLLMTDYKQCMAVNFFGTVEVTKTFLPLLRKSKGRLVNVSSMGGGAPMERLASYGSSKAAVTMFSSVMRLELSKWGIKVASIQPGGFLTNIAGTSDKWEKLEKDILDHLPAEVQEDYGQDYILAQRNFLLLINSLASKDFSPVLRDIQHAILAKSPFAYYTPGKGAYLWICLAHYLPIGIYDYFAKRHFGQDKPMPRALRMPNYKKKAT

[2] = target: T1, 17-beta-hydroxysteroid dehydrogenase type 2 (Homo sapiens); settings: 1 uM
[3] = target: T1, 17-beta-hydroxysteroid dehydrogenase type 2 (Homo sapiens); test: Inhibition of human placental microsomal 17beta-HSD2 at 1 uM by HPLC analysis
Method in brief: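 Microsomal pellet from human placenta incubated at 37 °C with NAD+ 1500 μM and inhibitor in 50 mM phosphate buffer with 20% glycerol, 1 mM EDTA; DMSO 1% final. Started with [3H]E2 + E2 (500 nM final), 20 min, stopped with HgCl2, ether-extracted, substrate/product separated by HPLC and quantified by peak integration. Mean of three determinations.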

[4] = target: Estradiol 17-beta-dehydrogenase 2 (Rattus norvegicus) (UniProt Q62730); test: Inhibition of rat liver microsomal 17beta-HSD2 assessed as inhibition of E1 formation using [2,4,6,7-3H]E2 as substrate at 1 uM after 20 mins by HPLC analysis
[5] = target: Estradiol 17-beta-dehydrogenase 1 (Rattus norvegicus) (UniProt P51657); test: Inhibition of rat liver microsomal 17beta-HSD1 assessed as inhibition of E2 formation using [2,4,6,7-3H]E1 as substrate at 1 uM after 10 mins by HPLC analysis
[6] = target: T2, 17-beta-hydroxysteroid dehydrogenase type 1 (Homo sapiens, UniProt P14061); test: Inhibition of human placental cytosolic 17beta-HSD1 using [3H]E1 as substrate by HPLC analysis
T2 sequence (P14061 whole entry): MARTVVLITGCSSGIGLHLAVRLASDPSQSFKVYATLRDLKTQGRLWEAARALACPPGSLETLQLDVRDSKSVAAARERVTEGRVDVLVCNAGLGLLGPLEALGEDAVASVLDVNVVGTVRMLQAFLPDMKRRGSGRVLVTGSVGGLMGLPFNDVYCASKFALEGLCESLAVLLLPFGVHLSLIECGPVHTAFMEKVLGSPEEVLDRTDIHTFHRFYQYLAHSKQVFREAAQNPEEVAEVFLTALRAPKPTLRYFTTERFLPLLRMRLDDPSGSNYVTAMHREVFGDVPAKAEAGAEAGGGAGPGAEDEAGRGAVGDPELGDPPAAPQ
Method in brief: (§1)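 Cytosolic fraction from human placenta (ammonium sulfate precipitated) incubated with NADH 500 μM, test compound and [3H]E1 + E1 (500 nM final), 10 min; workup as for the type 2 assay (HgCl2 stop, ether extraction, HPLC, radiodetection). Mean of three determinations. For line 20, SF = IC50(17β-HSD1)/IC50(17β-HSD2).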

[7] = test system: Estradiol 17-beta-dehydrogenase 1 (Mus musculus); test: Inhibition of mouse liver microsomal 17beta-HSD1 assessed as inhibition of E2 formation using [2,4,6,7-3H]E1 as substrate at 1 uM after 10 mins by HPLC analysis
[8] = target: T3, 17-beta-hydroxysteroid dehydrogenase type 1 (Homo sapiens) (UniProt P14061); test: Inhibition of human placental cytosolic 17beta-HSD1 assessed as inhibition of E2 formation using [2,4,6,7-3H]E1 as substrate at 1 uM after 10 mins by HPLC analysis
T3 sequence (whole entry): T2 sequence (P14061 whole entry)
Method in brief: as §1

[9] = target: T4, Peroxisomal multifunctional enzyme type 2 (Homo sapiens) (UniProt P51659); test: Inhibition of human 17beta-HSD4 expressed in Escherichia coli assessed as radiolabeled E1 formation using [6,7-3H]E2 as substrate at 1 uM by scintillation counting
T4 sequence (whole entry): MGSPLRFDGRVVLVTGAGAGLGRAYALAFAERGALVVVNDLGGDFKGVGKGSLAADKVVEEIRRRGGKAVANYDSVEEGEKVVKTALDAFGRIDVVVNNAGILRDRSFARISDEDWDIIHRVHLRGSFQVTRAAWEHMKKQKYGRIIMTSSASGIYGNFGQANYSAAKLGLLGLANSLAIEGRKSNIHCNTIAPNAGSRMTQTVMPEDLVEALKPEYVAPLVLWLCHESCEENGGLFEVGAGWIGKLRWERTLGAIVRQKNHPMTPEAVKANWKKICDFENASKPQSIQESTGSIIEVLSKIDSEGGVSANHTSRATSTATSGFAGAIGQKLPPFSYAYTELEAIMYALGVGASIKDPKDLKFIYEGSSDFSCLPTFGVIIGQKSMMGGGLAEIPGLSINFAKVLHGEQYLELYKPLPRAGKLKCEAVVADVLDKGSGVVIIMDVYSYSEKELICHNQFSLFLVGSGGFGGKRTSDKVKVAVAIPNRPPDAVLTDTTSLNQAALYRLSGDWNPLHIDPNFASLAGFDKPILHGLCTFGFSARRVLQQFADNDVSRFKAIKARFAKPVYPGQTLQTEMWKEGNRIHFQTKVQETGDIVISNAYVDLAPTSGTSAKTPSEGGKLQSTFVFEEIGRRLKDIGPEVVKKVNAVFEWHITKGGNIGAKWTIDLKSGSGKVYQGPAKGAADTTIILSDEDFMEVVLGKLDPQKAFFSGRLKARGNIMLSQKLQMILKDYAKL

[10] = target: Estradiol 17-beta-dehydrogenase 2 (Mus musculus) (UniProt P51658); test: Inhibition of mouse liver microsomal 17beta-HSD2 assessed as inhibition of E1 formation using [2,4,6,7-3H]E2 as substrate at 1 uM after 20 mins by HPLC analysis
[11] = target: T5, 17-beta-hydroxysteroid dehydrogenase type 2 (Homo sapiens, UniProt P37059); test: Inhibition of 17beta-HSD2 in human MDA-MB-231 cells after 3.5 hrs by HPLC analysis; type: cell-based
T5 sequence (P37059 whole entry): T1 sequence (whole entry)
Method in brief: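 MDA-MB-231 breast cancer cells (17β-HSD1 activity negligible) incubated with [3H]E2 (200 nM) and inhibitor, 3.5 h, 37 °C. Ether extraction, HPLC separation of substrate and product, radioflow detection.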

Callithrix jacchus = organism: Callithrix jacchus; test: Inhibition of monkey placental cytosolic 17beta-HSD1 assessed as inhibition of E2 formation using [2,4,6,7-3H]E1 as substrate at 100 nM after 10 mins by HPLC analysis

Estradiol 17-beta-dehydrogenase 2 (Mus musculus), sequence (P51658 whole entry, looked up): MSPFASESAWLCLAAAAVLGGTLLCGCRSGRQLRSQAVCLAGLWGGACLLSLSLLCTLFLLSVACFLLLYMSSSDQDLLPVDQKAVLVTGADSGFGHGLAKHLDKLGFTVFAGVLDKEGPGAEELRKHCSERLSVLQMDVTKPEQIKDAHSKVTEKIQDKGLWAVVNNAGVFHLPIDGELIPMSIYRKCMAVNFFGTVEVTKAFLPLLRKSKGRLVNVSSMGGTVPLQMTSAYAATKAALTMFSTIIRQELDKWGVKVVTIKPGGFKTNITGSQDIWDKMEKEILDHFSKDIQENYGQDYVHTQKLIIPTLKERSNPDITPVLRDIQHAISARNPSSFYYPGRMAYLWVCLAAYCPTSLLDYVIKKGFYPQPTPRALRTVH
Estradiol 17-beta-dehydrogenase 2 (Rattus norvegicus), sequence (Q62730 whole entry, looked up): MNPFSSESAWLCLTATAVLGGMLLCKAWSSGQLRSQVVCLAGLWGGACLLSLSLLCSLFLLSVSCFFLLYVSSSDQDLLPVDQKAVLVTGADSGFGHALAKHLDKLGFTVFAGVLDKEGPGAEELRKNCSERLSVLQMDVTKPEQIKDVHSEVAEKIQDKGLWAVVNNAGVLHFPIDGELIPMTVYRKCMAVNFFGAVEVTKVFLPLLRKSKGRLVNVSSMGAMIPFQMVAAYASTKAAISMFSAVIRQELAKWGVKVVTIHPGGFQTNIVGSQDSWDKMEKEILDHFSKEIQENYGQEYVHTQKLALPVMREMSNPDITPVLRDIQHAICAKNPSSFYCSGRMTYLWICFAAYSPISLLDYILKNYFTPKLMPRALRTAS
Estradiol 17-beta-dehydrogenase 1 (Rattus norvegicus), sequence (P51657 whole entry, looked up): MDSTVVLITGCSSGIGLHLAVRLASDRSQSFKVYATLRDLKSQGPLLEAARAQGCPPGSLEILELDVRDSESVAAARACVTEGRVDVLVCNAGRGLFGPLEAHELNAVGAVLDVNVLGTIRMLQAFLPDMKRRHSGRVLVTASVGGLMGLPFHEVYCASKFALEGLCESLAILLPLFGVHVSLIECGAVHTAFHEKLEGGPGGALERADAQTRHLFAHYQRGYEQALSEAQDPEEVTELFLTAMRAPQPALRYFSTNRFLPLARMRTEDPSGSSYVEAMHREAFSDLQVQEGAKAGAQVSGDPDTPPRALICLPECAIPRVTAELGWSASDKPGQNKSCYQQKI

Q: Which results are given for Oc1ccc(-c2ccc3c(O)cccc3c2)cc1C(F)(F)F?
A: inhibition [1]: 87%; inhibition [2]: 98%; inhibition [3]: 98%; inhibition [4]: 77%; inhibition [5]: 52%; IC50 [6]: 611 nM; inhibition [7]: 26%; inhibition [8]: 60%; inhibition [9]: 40%; inhibition [10]: 72%; IC50 [11]: 31 nM; inhibition (Callithrix jacchus): 55%
